Tests used:
[1] = tested on: Acinetobacter baumannii; assay: Potentiation of Clarithromycin antibacterial activity against Acinetobacter baumannii AB5075 assessed as clarithromycin MIC at 30 uM incubated for 16 hrs by broth microdilution method; assay type: functional
[2] = tested on: Acinetobacter baumannii; assay: Antibacterial activity against Acinetobacter baumannii AB5075 assessed as reduction in bacterial growth incubated for 16 hrs by broth microdilution method; assay type: functional
[3] = tested on: Acinetobacter baumannii; assay: Potentiation of Clarithromycin antibacterial activity against Acinetobacter baumannii AB5075 assessed as fold reduction in clarithromycin MIC at 30 uM incubated for 16 hrs by broth microdilution method; assay type: functional
Summary of the method: (§1)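 Checkerboard-style potentiation by broth microdilution. 6 h day cultures in CAMHB diluted to 5×10^5 CFU/mL. Adjuvant added from 10 mM DMSO stock at fixed concentration throughout. […] Controls: antibiotic alone, adjuvant alone, media only. Incubated stationary at 37 °C for 16 h. MIC is lowest concentration with no visible growth; fold reduction taken against the antibiotic-alone lane.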

[4] = tested on: Acinetobacter baumannii; assay: Potentiation of Clarithromycin antibacterial activity against Acinetobacter baumannii AB5075 assessed as reduction in clarithromycin MIC at 20 uM incubated for 16 hrs by broth microdilution method; assay type: functional; conditions: for MIC: Acinetobacter baumannii, AB5075
[5] = tested on: Acinetobacter baumannii; assay: Potentiation of Clarithromycin antibacterial activity against Acinetobacter baumannii AB5075 assessed as fold reduction in clarithromycin MIC at 7.5 uM incubated for 16 hrs by broth microdilution method; assay type: functional; summary of the method: as §1
[6] = tested on: Acinetobacter baumannii; assay: Potentiation of Clarithromycin antibacterial activity against Acinetobacter baumannii AB5075 assessed as clarithromycin MIC at 7.5 uM incubated for 16 hrs by broth microdilution method; assay type: functional
[7] = tested on: Acinetobacter baumannii; assay: Potentiation of Clarithromycin antibacterial activity against Acinetobacter baumannii AB5075 assessed as fold reduction in clarithromycin MIC at 10 uM incubated for 16 hrs by broth microdilution method; assay type: functional; summary of the method: as §1
[8] = tested on: Acinetobacter baumannii; assay: Potentiation of Clarithromycin antibacterial activity against Acinetobacter baumannii AB5075 assessed as clarithromycin MIC at 10 uM incubated for 16 hrs by broth microdilution method; assay type: functional
[9] = tested on: Acinetobacter baumannii; assay: Potentiation of rifampicin antibacterial activity against Acinetobacter baumannii AB5075 assessed as rifampicin MIC at 30 uM incubated for 16 hrs by broth microdilution method; assay type: functional
[10] = tested on: Acinetobacter baumannii; assay: Potentiation of erythromycin antibacterial activity against Acinetobacter baumannii AB5075 assessed as erythromycin MIC at 20 uM incubated for 16 hrs by broth microdilution method; assay type: functional
[11] = tested on: Acinetobacter baumannii; assay: Potentiation of rifampicin antibacterial activity against Acinetobacter baumannii AB5075 assessed as rifampicin MIC at 20 uM incubated for 16 hrs by broth microdilution method; assay type: functional
[12] = tested on: Acinetobacter baumannii; assay: Potentiation of erythromycin antibacterial activity against Acinetobacter baumannii AB5075 assessed as erythromycin MIC at 30 uM incubated for 16 hrs by broth microdilution method; assay type: functional
[13] = tested on: Acinetobacter baumannii; assay: Potentiation of rifampicin antibacterial activity against Acinetobacter baumannii AB5075 assessed as rifampicin MIC at 10 uM incubated for 16 hrs by broth microdilution method; assay type: functional
[14] = tested on: Acinetobacter baumannii; assay: Potentiation of Azithromycin antibacterial activity against Acinetobacter baumannii AB5075 assessed as azithromycin MIC at 30 uM incubated for 16 hrs by broth microdilution method; assay type: functional
[15] = tested on: Acinetobacter baumannii; assay: Potentiation of Azithromycin antibacterial activity against Acinetobacter baumannii AB5075 assessed as azithromycin MIC at 10 uM incubated for 16 hrs by broth microdilution method; assay type: functional
[16] = tested on: Acinetobacter baumannii; assay: Potentiation of erythromycin antibacterial activity against Acinetobacter baumannii AB5075 assessed as erythromycin MIC at 10 uM incubated for 16 hrs by broth microdilution method; assay type: functional
[17] = tested on: Acinetobacter baumannii; assay: Potentiation of Azithromycin antibacterial activity against Acinetobacter baumannii AB5075 assessed as azithromycin MIC at 20 uM incubated for 16 hrs by broth microdilution method; assay type: functional
[18] = tested on: Acinetobacter baumannii; assay: Potentiation of erythromycin antibacterial activity against Acinetobacter baumannii AB5075 assessed as erythromycin MIC at 7.5 uM incubated for 16 hrs by broth microdilution method; assay type: functional
[19] = Stability of compound in human plasma assessed as parent compound remaining measured at 4 hrs; assay type: ADME, cell-free
Summary of the method: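 Compound at 20 μM final in human plasma (from 10 mM DMSO stock), 37 °C; aliquots at 0, 30, 60, 120, 240 min quenched in internal standard in 1:1 ACN/MeOH, centrifuged, supernatant analysed by UPLC-MRM. Peak-area ratio to internal standard expressed as % parent remaining relative to 0 min; half-life calculated.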

[20] = tested on: Acinetobacter baumannii; assay: Potentiation of Clarithromycin antibacterial activity against Acinetobacter baumannii AB4498 assessed as clarithromycin MIC at 10 uM incubated for 16 hrs by broth microdilution method; assay type: functional
[21] = Therapeutic index, ratio of IC50 for antiproliferative against human HepG2 cells assessed as reduction in cell viability to MIC for potentiation of Clarithromycin antibacterial activity against Acinetobacter baumannii […] assessed as clarithromycin MIC; assay type: toxicity, cell-based; conditions: read-out: TI
[22] = tested on: Acinetobacter baumannii; assay: Potentiation of Clarithromycin antibacterial activity against Acinetobacter baumannii AB3560 assessed as clarithromycin MIC at 10 uM incubated for 16 hrs by broth microdilution method; assay type: functional
[23] = Antiproliferative against human HepG2 cells assessed as reduction in cell viability incubated for 24 hrs by XTT assay; assay type: toxicity, cell-based
[24] = tested on: Acinetobacter baumannii; assay: Potentiation of rifampicin antibacterial activity against Acinetobacter baumannii AB5075 assessed as fold reduction in rifampicin MIC at 10 uM incubated for 16 hrs by broth microdilution method; assay type: functional
[25] = tested on: Acinetobacter baumannii; assay: Potentiation of Clarithromycin antibacterial activity against Acinetobacter baumannii AB5075 assessed as clarithromycin MIC at 5 uM incubated for 16 hrs by broth microdilution method; assay type: functional
[26] = tested on: Acinetobacter baumannii; assay: Potentiation of Clarithromycin antibacterial activity against Acinetobacter baumannii AB5674 assessed as clarithromycin MIC at 10 uM incubated for 16 hrs by broth microdilution method; assay type: functional
[27] = tested on: Acinetobacter baumannii; assay: Potentiation of Clarithromycin antibacterial activity against Acinetobacter baumannii AB3785 assessed as clarithromycin MIC at 10 uM incubated for 16 hrs by broth microdilution method; assay type: functional
[28] = tested on: Acinetobacter baumannii; assay: Potentiation of Clarithromycin antibacterial activity against Acinetobacter baumannii AB967 assessed as clarithromycin MIC at 10 uM incubated for 16 hrs by broth microdilution method; assay type: functional
[29] = tested on: Acinetobacter baumannii; assay: Potentiation of Azithromycin antibacterial activity against Acinetobacter baumannii AB5075 assessed as azithromycin MIC at 7.5 uM incubated for 16 hrs by broth microdilution method; assay type: functional
[30] = Metabolic stability in human liver microsomes assessed as parent compound remaining in presence of NADPH measured at 1 hr by UV-UPLC analysis; assay type: ADME, Microsome
[31] = tested on: Acinetobacter baumannii; assay: Potentiation of Clarithromycin antibacterial activity against Acinetobacter baumannii AB5711 assessed as clarithromycin MIC at 10 uM incubated for 16 hrs by broth microdilution method; assay type: functional
[32] = tested on: Acinetobacter baumannii; assay: Potentiation of Clarithromycin antibacterial activity against Acinetobacter baumannii AB5075 assessed as fold reduction in clarithromycin MIC at 5 uM incubated for 16 hrs by broth microdilution method; assay type: functional; summary of the method: as §1

For `Cl.Cl.Nc1nc(-c2ccc(NC(=O)Nc3ccc(-c4c[nH]c(N)n4)c(C(F)(F)F)c3)cc2C(F)(F)F)c[nH]1`, the MIC [1] was 2 µg/mL, the MIC [2] was greater than 200 µM and the “fold change (FC)” value [3] was 16.
With `Cl.Cl.Nc1nc(-c2cccc(NC(=O)Nc3cccc(-c4c[nH]c(N)n4)c3F)c2F)c[nH]1` the MIC [1] was 0.25 µg/mL, the “fold change (FC)” value [4] was 64 and the MIC [4] was 0.5 µg/mL. For the same compound, the “fold change (FC)” value [5] was 16, the MIC [2] was greater than 200 µM and the MIC [6] was 2 µg/mL. The “fold change (FC)” value [7] was 32, the MIC [8] was 1 µg/mL and the “fold change (FC)” value [3] was 128.
For `Cl.Cl.Nc1nc(-c2ccc(NC(=O)Nc3ccc(-c4c[nH]c(N)n4)c(Cl)c3)cc2Cl)c[nH]1`, the MIC [1] was 32 µg/mL, the MIC [2] was greater than 200 µM and the “fold change (FC)” value [3] was 1.
For `Cc1cc(-c2c[nH]c(N)n2)ccc1NC(=O)Nc1ccc(-c2c[nH]c(N)n2)cc1C.Cl.Cl`, the MIC [1] was 32 µg/mL, the MIC [2] was greater than 200 µM and the “fold change (FC)” value [3] was 1.
For `Nc1nc(-c2ccc(NC(=O)Nc3cccc(-c4c[nH]c(N)n4)c3)cc2)c[nH]1`, the MIC [9] was 0.031 µg/mL, the MIC [10] was 2 µg/mL and the MIC [1] was 0.125 µg/mL. For the same compound, the MIC [11] was 0.25 µg/mL, the MIC [12] was 1 µg/mL and the MIC [13] was 2 µg/mL. It also gave an MIC [14] of 1 µg/mL, an MIC [2] greater than 200 µM and an MIC [15] of 16 µg/mL. The MIC [16] was 16 µg/mL, the MIC [8] was 16 µg/mL and the “fold change (FC)” value [3] was 256. It also gave an MIC [17] of 4 µg/mL.
Work on `Cl.Cl.Nc1nc(-c2ccc(NC(=O)Nc3ccc(-c4c[nH]c(N)n4)c(F)c3)cc2F)c[nH]1` yielded an MIC [9] of 0.125 µg/mL, an MIC [10] of 0.5 µg/mL and an MIC [18] of 8 µg/mL. It also gave an MIC [1] of no more than 0.062 µg/mL, a Stability [19] of 83% and an MIC [11] of 0.25 µg/mL. It also gave an MIC [4] of no more than 0.062 µg/mL, an MIC [20] of 1 µg/mL and an MIC [12] of 0.125 µg/mL. It also gave an MIC [13] of 1 µg/mL, a selectivity ratio [21] of 52.9 and an MIC [22] of 0.5 µg/mL. The IC50 at 24 h [23] was 127 µg/mL, the “fold change (FC)” value [5] was 64 and the MIC [14] was 0.5 µg/mL. For the same compound, the MIC [2] was greater than 200 µM, the fold change (FC) [24] was 4 and the MIC [6] was 0.5 µg/mL. The MIC [15] was 2 µg/mL, the MIC [25] was 2 µg/mL and the MIC [26] was 0.5 µg/mL. For the same compound, the MIC [16] was 1 µg/mL, the MIC [27] was 1 µg/mL and the “fold change (FC)” value [7] was 256. For the same compound, the MIC [28] was 0.25 µg/mL, the MIC [29] was 16 µg/mL and the MIC [8] was 0.125 µg/mL. For the same compound, the “fold change (FC)” value [3] was “>=512”, the MIC [17] was 1 µg/mL and the Stability [30] was 82%. It also gave an MIC [31] of 1 µg/mL.
For `Cl.Cl.Nc1nc(-c2cc(NC(=O)Nc3ccc(F)c(-c4c[nH]c(N)n4)c3)ccc2F)c[nH]1`, the MIC [1] was 0.125 µg/mL, the “fold change (FC)” value [4] was 128 and the MIC [4] was 0.25 µg/mL. The “fold change (FC)” value [32] was 16, the “fold change (FC)” value [5] was 32 and the MIC [2] was greater than 200 µM. The MIC [6] was 1 µg/mL, the MIC [25] was 2 µg/mL and the “fold change (FC)” value [7] was 64. The MIC [8] was 0.5 µg/mL and the “fold change (FC)” value [3] was 256.
In the case of `Cl.Cl.Nc1nc(-c2ccc(NC(=O)Nc3ccc(F)c(-c4c[nH]c(N)n4)c3)cc2F)c[nH]1`, the MIC [1] is reported as 0.5 µg/mL, the “fold change (FC)” value [4] is reported as 8 and the MIC [4] is reported as 4 µg/mL. For the same compound, the MIC [2] was greater than 200 µM and the “fold change (FC)” value [3] was 64.
For `Cl.Cl.Nc1nc(-c2ccc(NC(=O)Nc3ccc(-c4c[nH]c(N)n4)cc3F)c(F)c2)c[nH]1`, the MIC [1] was 4 µg/mL, the MIC [2] was greater than 200 µM and the “fold change (FC)” value [3] was 8.

Reference: ChEMBL document CHEMBL5360562 (Eur J Med Chem, 2023)
